Rows were chosen to be rich in hits. Some 1.1% of all compounds tested hit in one or more screens of this group.
CAL PDZ FP-1: inhibitors of human CAL PDZ peptide binding; Q9HD26; purified CAL PDZ, TMR-peptide fluorescence polarization, 1 h; inhibition, % at 24.9 µM; hit rate 0.92% among 300,000;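 active = mean inhibition of at least 30% with at least half of replicates also reaching 30%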
Rin1 Abl inh: human Rin1-Abl interaction inhibition | P00519+Q13671 | TR-FRET Rin1/Abl binding, biochemical | inhibition, % at 7.35 µM | hit rate 0.4% among 360,000; in the data active = inhibition above about 5%, passing the limit was not always enough
PDI turbidity: inhibitors of human protein disulfide isomerase; PDI insulin aggregation turbidity, A650, 90 min; inhibition, % at 10 µM; hit rate 0.052% among 350,000; AID 588391;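 active = mean inhibition across replicates of 30% or more, whatever share of single replicates reach that level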
Target sequence (P07237 whole entry, looked up): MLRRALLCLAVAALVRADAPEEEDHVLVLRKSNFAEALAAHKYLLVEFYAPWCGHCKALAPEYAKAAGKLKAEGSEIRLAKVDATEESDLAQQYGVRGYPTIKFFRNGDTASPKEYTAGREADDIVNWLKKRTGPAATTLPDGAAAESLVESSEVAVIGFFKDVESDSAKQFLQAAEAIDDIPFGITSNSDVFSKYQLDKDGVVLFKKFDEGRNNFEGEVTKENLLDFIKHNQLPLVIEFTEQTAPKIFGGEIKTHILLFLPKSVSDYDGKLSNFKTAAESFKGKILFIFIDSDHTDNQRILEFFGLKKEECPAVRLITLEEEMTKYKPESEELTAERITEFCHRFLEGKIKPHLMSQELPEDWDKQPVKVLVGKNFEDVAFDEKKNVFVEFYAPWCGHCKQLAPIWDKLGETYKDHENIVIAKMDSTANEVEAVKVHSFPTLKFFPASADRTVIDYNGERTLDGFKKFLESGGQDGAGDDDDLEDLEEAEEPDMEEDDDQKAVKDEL
ERp5 block: inhibitors of human ERp5; Q15084; ERp5 insulin aggregation, absorbance 650 nm, 90 min; hit rate 0.05% among 350,000; inhibition, % at 9.99 µM; AID 651711;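 active = mean replicate inhibition above about 25%, with every replicate also reaching it, limit read from the data, passing the limit was not always enough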
CAL PDZ FP-2: inhibitors of human CAL PDZ peptide binding; purified CAL PDZ, TMR-peptide fluorescence polarization, 1 h; AID 504414; Q9HD26; hit rate 0.02% among 330,000; inhibition, % at 20 µM;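 active = highest replicate inhibition of at least 40%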
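Control set: unlabelled peptide and DMSO controls / Material: purified CerCALP PDZ construct / Timing: 1 h incubation at room temperature before polarization reading / Doses: 20 µM, one dose / Detection: fluorescence polarization (mP)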
ERAP1 HTS inh: inhibitors of human ERAP1 aminopeptidase; Q9NZ08; recombinant ERAP1, Leu-AMC fluorescence, 60 min; inhibition, % at 10.7 µM; hit rate 0.15% among 340,000; AID 652197;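 active = mean replicate inhibition of at least 30%, or all replicates individually reaching that 30% level; inactive = mean below 30% and not every replicate reaching it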
Numbers stand for hits.

Results for C[C@@H](NC(=O)C[C@H]1C[C@@H]2c3cc(NC(=O)CN(C)C)ccc3O[C@@H]2[C@H](CO)O1)c1ccccc1 ?
ERp5 block: inactive; ERAP1 HTS inh: inactive

Results for COc1ccc(NC2CCCN(C(=O)CCc3ccccc3F)C2)cc1 (centres undefined) ?
CAL PDZ FP-1: 78.0; Rin1 Abl inh: inactive; PDI turbidity: inactive; ERp5 block: inactive; CAL PDZ FP-2: inactive; ERAP1 HTS inh: inactive

How did Cn1c(=O)[nH]c(=O)c2c1[nH]c(=S)n2Cc1ccc(Cl)cc1 do in these assays?
CAL PDZ FP-1: inactive; Rin1 Abl inh: inactive; PDI turbidity: inactive; ERp5 block: inactive; CAL PDZ FP-2: inactive; ERAP1 HTS inh: 45

How did CCN(C[C@@H]1[C@@H](c2ccccc2)[C@H](CO)N1C(C)=O)C(=O)NC1CCCC1 do in these assays?
ERp5 block: inactive; ERAP1 HTS inh: inactive

What do the screens show for `CCOc1ccc(/C=N/NC(=O)c2ccoc2C)cc1OC`?
CAL PDZ FP-1: 182; Rin1 Abl inh: inactive; PDI turbidity: inactive; ERp5 block: inactive; CAL PDZ FP-2: inactive; ERAP1 HTS inh: inactive

Results for Nc1nonc1-n1nnc(C(=O)N/N=C/c2ccccn2)c1CNc1ccccc1 ?
CAL PDZ FP-1: 131.1; Rin1 Abl inh: inactive; PDI turbidity: inactive; ERp5 block: inactive; CAL PDZ FP-2: inactive; ERAP1 HTS inh: inactive

How did Cc1noc(C)c1COc1cccc(C(=O)OC(C)C#N)c1 (centres undefined) do in these assays?
CAL PDZ FP-1: 73; Rin1 Abl inh: inactive; PDI turbidity: inactive; ERp5 block: inactive; CAL PDZ FP-2: inactive; ERAP1 HTS inh: inactive

What do the screens show for `COC(=O)[C@@H](NC(=O)CN=[N+]=[N-])c1ccccc1`?
ERp5 block: inactive; ERAP1 HTS inh: inactive

Results for CCCN1[C@@H]2c3cccc(=O)n3C[C@@H]2[C@@H](CO)[C@@H]1C(=O)NC1Cc2ccccc2C1 ?
ERp5 block: inactive; ERAP1 HTS inh: inactive

Results for COc1ccccc1NC(=O)C(=O)N/N=C(\C)CC(=O)Nc1ccccc1C(F)(F)F ?
CAL PDZ FP-1: 44.4; Rin1 Abl inh: inactive; PDI turbidity: inactive; ERp5 block: inactive; CAL PDZ FP-2: inactive; ERAP1 HTS inh: inactive

Results for Cc1cc2c(N=O)c(NO)ccc2[nH]1 ?
CAL PDZ FP-1: inactive; Rin1 Abl inh: 11.6; PDI turbidity: inactive

How did Cc1ccc(C)c(NS(=O)(=O)c2c(C)nn(C)c2C)c1 do in these assays?
CAL PDZ FP-1: inactive; Rin1 Abl inh: inactive; PDI turbidity: 37.5; CAL PDZ FP-2: inactive

How did CC1=CC(C)(C)Nc2ccc(OC(=O)CN3C(=O)c4ccccc4C3=O)cc21 do in these assays?
CAL PDZ FP-1: inactive; Rin1 Abl inh: inactive; PDI turbidity: inactive; ERp5 block: inactive; CAL PDZ FP-2: inactive; ERAP1 HTS inh: inactive

What do the screens show for `COc1ccc(OC)c(C(C[N+](=O)[O-])c2c(C)cc3ccccn23)c1` (centres undefined)?
CAL PDZ FP-1: 47.9; Rin1 Abl inh: inactive; PDI turbidity: inactive; ERp5 block: inactive; CAL PDZ FP-2: inactive; ERAP1 HTS inh: inactive

Results for C[C@H](CO)N1C[C@H](C)[C@H](CN(C)S(=O)(=O)c2cn(C)cn2)Oc2ccc(NC(=O)CCCN(C)C)cc2C1=O ?
ERp5 block: inactive; ERAP1 HTS inh: inactive

Results for Cc1ccc(S(=O)(=O)Nc2cc3c(cc2N2CCOCC2)n(C)c(=O)c(=O)n3C)cc1 ?
CAL PDZ FP-1: 36; Rin1 Abl inh: inactive; PDI turbidity: inactive; ERp5 block: inactive; CAL PDZ FP-2: inactive; ERAP1 HTS inh: inactive

How did CN(C)c1ccc2c(c1)[C@@H]1C[C@H](CC(=O)NCc3cccc(F)c3)O[C@@H](CO)[C@@H]1O2 do in these assays?
ERp5 block: inactive; ERAP1 HTS inh: inactive

Results for Cc1ccccc1-c1cnc2c(c1)C(=O)N([C@@H](C)CO)C[C@H](C)[C@H](CN(C)C(=O)c1ccncc1)O2 ?
ERp5 block: inactive; ERAP1 HTS inh: inactive

Results for CC(C)CCn1c(N2CCC(C(N)=O)CC2)nc2c1c(=O)[nH]c(=O)n2C ?
CAL PDZ FP-1: 42; Rin1 Abl inh: inactive; PDI turbidity: inactive; ERp5 block: inactive; ERAP1 HTS inh: inactive

What do the screens show for `C#CCOCCOCCOCCNc1nc(N2CCN(C(=O)CCCCCCCCCCNC(=O)[C@H](CCCCN)n3cc(C)nn3)CC2)nc(N2CCN(C(=O)CCCCCCCCCCNC(=O)[C@@H]([C@H](C)CC)n3cc(CCCCCN)nn3)CC2)n1`?
CAL PDZ FP-1: inactive; Rin1 Abl inh: 12; PDI turbidity: inactive; CAL PDZ FP-2: inactive
